Assay outcomes from PubChem BioAssay.
Only some compounds are listed: those with a hit (about 4.3% of all), similar ones and a draw of the others.
STAT1 activator: STAT1 signaling activation. NIH 3T3 STAT1-luciferase reporter, IFN-gamma, luminescence; 100% = IFN-gamma alone, no compound. activation (% of control), % at 5.5 µM. 200,000 compounds, 2.6% hits. AID 932;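 active means activation above the screen-wide mean activation plus 3 SD, cut at about 130% in these data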;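 further: raw ratio to IFN-gamma control signal so 100% means no change and 0% no light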
STAT3 activator: activators of IL-6 induced STAT3 signaling | U3A cells, IL-6 STAT3-luciferase reporter, luminescence; 100% = signal with IL-6 EC80 alone | activation (% of control), % at 5.6 µM | 190,000 compounds, 0.91% hits;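 active means activation above the screen-wide mean of compound activation plus 3 SD, cut at about 130% in these data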;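 further: 0% = background luminescence of wells with medium and substrate only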
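Assay system – human STAT1-deficient U3A cells with stable STAT3-luciferase reporter · Also added – IL-6 (33 ng/mL) · Schedule – compound 1 h, then IL-6 6 h at 37 °C · Technique – reporter luminescence signal · Evaluation – % activation versus median of IL-6-stimulated wells · Benchmarks – IL-6-only wells as 100% reference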
STAT3 inh-1: reduces IL-6 driven STAT3 reporter signal; U3A cells, IL-6 STAT3-luciferase reporter, luminescence; host cell line lacks STAT1; inhibition, % at 5.5 µM; 190,000 compounds, 0.89% hits; AID 862;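 active means inhibition above the mean inhibition across all screened compounds plus 3 SD, cut at about 44% in these data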;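 further: 0% = DMSO only wells and 100% = 100 µM nifuroxazide control wells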
STAT1 inh: reduces IFN-gamma driven STAT1 reporter signal | NIH 3T3 STAT1-luciferase reporter, luminescence | inhibition, % at 5.5 µM | 200,000 compounds, 0.35% hits | AID 920;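 active means inhibition above a set limit, the mean inhibition across all tested compounds plus 3 SD, cut at about 34% in these data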;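 further: 0% = IFN-gamma with DMSO and 100% = IFN-gamma with 300 µM nifuroxazide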
STAT3 inh-2: STAT3 inhibition, confirmation assay; shares compounds with STAT3 inh-1; U3A cells, IL-6 STAT3 luciferase reporter, luminescence; cell line lacks STAT1; inhibition, % at 5.7 µM; 1,200 compounds, 45% hits;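 active means inhibition above the hit cutoff computed for the primary STAT3 screen, cut at about 44% in these data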;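 further: 0% = IL-6 plus DMSO and 100% = IL-6 plus nifuroxazide control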
NFkB inh 2: NF-kappaB inhibition in STAT3 inhibitor counter-screen; 1,200 compounds, 36% hits; shares compounds with STAT3 inh-1; AID 1308; HEK293T NF-kB luciferase reporter, TNF-alpha induced; inhibition, % at 5.7 µM;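 active means inhibition above the mean of solvent-only control wells plus 3 SD, cutoff set per campaign, cut at about 13% in these data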;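 further: 0% = TNF-alpha with DMSO and 100% = TNF-alpha with MG high control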
STAT1 inh 2: STAT1 inhibition in STAT3 inhibitor counter-screen; shares compounds with STAT3 inh-1; NIH 3T3 STAT1-luciferase reporter, IFN-gamma induced, luminescence; inhibition, % at 5.7 µM; 1,200 compounds, 27% hits; AID 1317;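 active means inhibition above the mean plus 3 SD of solvent-only control wells, limit set per screening run, cut at about 16% in these data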;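 further: 0% = DMSO with IFN-gamma and 100% = nifuroxazide control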
An asterisk follows results filed as active.

For COc1ccc(NC(=O)c2ccc(-c3ccc(OC)cc3)s2)cc1 the results were STAT1 activator 102, STAT3 activator 89, STAT3 inh-1 17 and STAT1 inh -2.
Screening N#Cc1c(/N=C/c2cc3ccccc3s2)sc2c1CCC2 returned STAT1 activator 118, STAT3 activator 98, STAT3 inh-1 5 and STAT1 inh -20.
`Cc1cc(NC(=O)c2cc(-c3ccco3)on2)nn1Cc1ccc(Cl)cc1` gave STAT1 activator 101, STAT3 activator 52, STAT3 inh-1 63*, STAT1 inh -2, STAT3 inh-2 58*, NFkB inh 2 13* and STAT1 inh 2 -8.
CCC(=O)c1ccc(OCc2ccc(C(=O)c3ccccc3)cc2)cc1 was read as STAT1 activator 73, STAT3 activator 62, STAT3 inh-1 50*, STAT1 inh 27, STAT3 inh-2 43, NFkB inh 2 8 and STAT1 inh 2 19*.
Screening Cc1ccnc(NC(=O)Nc2cccc(F)c2)c1 returned STAT1 activator 138*, STAT3 activator 62, STAT3 inh-1 46*, STAT1 inh -41, STAT3 inh-2 -7, NFkB inh 2 -28 and STAT1 inh 2 -130.
For CCCCC1CCC(c2nc(-c3ccccn3)no2)CC1 (stereo unspecified) the results were STAT1 activator 102, STAT3 activator 45, STAT3 inh-1 72*, STAT1 inh -3, STAT3 inh-2 22, NFkB inh 2 -39 and STAT1 inh 2 -85.
For N/C(=N\N=C\c1cccc(O)c1)c1nonc1N the results were STAT1 activator 105, STAT3 activator 49, STAT3 inh-1 63*, STAT1 inh -7, STAT3 inh-2 27, NFkB inh 2 -6 and STAT1 inh 2 -2.
For Cn1ncc2c(NNC(=O)c3ccc(Cl)cc3Cl)ncnc21 the results were STAT1 activator 94, STAT3 activator 90, STAT3 inh-1 14 and STAT1 inh 7.
`CCCCOC(=O)c1ccc(NC(=O)C(CCS(C)(=O)=O)NC(C)=O)cc1` (stereo unspecified) gave STAT1 activator 102, STAT3 activator 100, STAT3 inh-1 4 and STAT1 inh -2.
`COc1ccc2oc(=Nc3cccc(F)c3)c(C(N)=O)cc2c1` gave STAT1 activator 123, STAT3 activator 92, STAT3 inh-1 12 and STAT1 inh -28.
For CCCOc1ccc(-c2nnc(-c3cccs3)o2)cc1 the results were STAT1 activator 117, STAT3 activator 46, STAT3 inh-1 66*, STAT1 inh -18, STAT3 inh-2 36, NFkB inh 2 -4 and STAT1 inh 2 -68.
`COc1ccc(C(=O)Nc2nnc(-c3ccco3)s2)cc1` gave STAT1 activator 83, STAT3 activator 31, STAT3 inh-1 82*, STAT1 inh 35*, STAT3 inh-2 55*, NFkB inh 2 19* and STAT1 inh 2 -36.
For N=c1c2c(n(Cc3ccc(Br)cc3)c3c1CCC3)CCCC2 the results were STAT1 activator 83, STAT3 activator 48, STAT3 inh-1 63*, STAT1 inh 19, STAT3 inh-2 49*, NFkB inh 2 1 and STAT1 inh 2 22*.
Screening Cc1nn(Cc2c(F)c(F)c(F)c(F)c2F)c(C)c1NC(=O)c1nn(C)cc1[N+](=O)[O-] returned STAT1 activator 93, STAT3 activator 97, STAT3 inh-1 4 and STAT1 inh 7.
`Cn1c(=O)n(C)c2cc(NS(=O)(=O)c3ccc4c(c3)CCCC4)ccc21` gave STAT1 activator 84, STAT3 activator 59, STAT3 inh-1 53*, STAT1 inh 18, STAT3 inh-2 41, NFkB inh 2 8 and STAT1 inh 2 20*.
`Cc1nn(C)c(C(=O)N/N=C/c2cc3c(cc2Br)OCO3)c1Br` gave STAT1 activator 99, STAT3 activator 100, STAT3 inh-1 1 and STAT1 inh 1.
Screening CN(Cc1ccc2nonc2c1)Cc1nc(CC2CC2)no1 returned STAT1 activator 96, STAT3 activator 106, STAT3 inh-1 -2 and STAT1 inh 3.
